From ChEMBL document CHEMBL4665815, “Di-bromo-Based Small-Molecule Inhibitors of the PD-1/PD-L1 Immune Checkpoint” (J Med Chem, 2020) come the findings set out here.

A short description of data set [1]: Binding affinity to human PD1 (34-150 residues) extracellular domain C93S mutant expressed in Escherichia coli BL21 (DE3) incubated for 2 hrs by TR-FRET assay. On the technique in general: TR-FRET usually uses a lanthanide donor and a delayed reading to cut background.
The species entered for data set [2] is Homo sapiens. Description: Binding affinity to 15N labelled human PD1 N66A mutant assessed as induction of dissociation of PD-1 N66A mutant/PDL1 complex by w-AIDA-NMR 2D assay. The procedure, abridged:
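Uniformly 15N-labelled hPD-1 N66A mutant, expressed in bacteria grown at 28 °C in M9 medium with 15NH4Cl as the sole nitrogen source and induced with 1 mM IPTG. Protein was refolded from inclusion bodies and purified by size-exclusion chromatography in 25 mM sodium phosphate pH 6.4, 100 mM NaCl. 1H–15N signals were followed by SOFAST HMQC.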

The species entered for data set [3] is Homo sapiens. Description: Binding affinity to 15N labelled human PD1 N66A mutant assessed as induction of dissociation of PD-1 N66A mutant/PDL1 complex by w-AIDA-NMR 1D assay.
Data set [4] has as its target T1, Programmed cell death protein 1/Programmed cell death 1 ligand 1 (Homo sapiens, UniProt Q15116+Q9NZQ7). Briefly: Inhibition of hPD-1/hPD-L1 immune checkpoint using PD-L1 expressing human aAPCs and PD-1 expressing human Jurkat cells assessed as activation of effector Jurkat T cells at 0.01 to 100 uM incubated for 6 hrs by luciferase reporter gene based immune checkpoint blockade cell-based assay. Particulars: dose microM 0.01-100, time 6.0 hrs. A digest of the protocol:
(§1)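 CHO-K1 aAPCs expressing hPD-L1 and a TCR ligand were seeded at 10 000/well 17 h ahead. Compounds were serially diluted 2.5-fold in DMSO, then 1000-fold into RPMI with 1% FBS (0.1% DMSO final). Jurkat hPD-1 NFAT-RE luciferase effector cells were added at 20 000/well for 6 h. Bio-Glo luminescence was read as fold induction over DMSO controls. EC50 came from Hill fits with the durvalumab maximum as the ceiling. Mean ± SEM, 4–7 experiments.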
(In general: In a reporter assay the amount or activity of a reporter protein is the signal.)

For data set [5], the target named is T1, Programmed cell death protein 1/Programmed cell death 1 ligand 1. Description: (§2) Inhibition of hPD-1/hPD-L1 immune checkpoint using PD-L1 expressing human aAPCs and PD-1 expressing human Jurkat cells assessed as activation of effector Jurkat T cells incubated for 6 hrs by luciferase reporter gene based immune checkpoint blockade cell-based assay. A digest of the protocol:
as §1

Data set [6] deals with Jurkat. Briefly: Toxicity in human Jurkat cells assessed as reduction in cell viability at 40 uM incubated for 24 hrs relative to control. The class given is cell-based.
The target in data set [7] is Programmed cell death 1 ligand 1 (Mus musculus) (UniProt Q9EP73). Description: Binding affinity to mouse PD1-L1 (19-134 residues) expressed in Escherichia coli BL21 (DE3) incubated for 1 hr by MST analysis.
Data set [8] addresses Programmed cell death protein 1/Programmed cell death 1 ligand 1 (Homo sapiens, UniProt Q9NZQ7). The data set is described as §2. A digest of the protocol: as §1
A short description of data set [9]: Solubility in DMSO. Format: physicochemical.
A short description of data set [10]: Solubility in water. The note with it: buffer. The class given is physicochemical.
The target of data set [11] is Programmed cell death 1 ligand 1 (Homo sapiens) (UniProt Q9NZQ7). Description: Binding affinity to human PD-L1 (18 to 134 residues) assessed as induction of protein dimerization by 1H NMR method.
In data set [12] the target is T1, Programmed cell death protein 1/Programmed cell death 1 ligand 1. Briefly: Inhibition of PD-1/PD-L1 immune checkpoint using PD-L1 expressing human aAPCs and PD-1 expressing human PBMC assessed as increase in PD-1 receptor expression on surface of CD4+ T cells incubated for 48 hrs by flow cytometry. A digest of the protocol:
(§3)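 PBMCs from healthy donors were isolated by density-gradient centrifugation. They were added at 400 000 cells/well onto preseeded CHO-K1 hPD-L1 aAPCs and cultured 48 h with compound, DMSO or atezolizumab (5 μg/mL). Cells were detached and stained 20 min at room temperature for CD69, CD4, CD8 and PD-1, then analysed by flow cytometry. Values are mean ± SD of three independent experiments with different donors; Student's t test.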
In general terms: Flow cytometry measures light scatter and fluorescence of single cells or particles in a stream.

Data set [13] has the same target. Briefly: Inhibition of hPD-1/hPD-L1 immune checkpoint using PD-L1 expressing human aAPCs and PD-1 expressing human Jurkat cells assessed as activation of effector Jurkat T cells at 50 uM incubated for 6 hrs by luciferase reporter gene based immune checkpoint blockade cell-based assay relative to control. A digest of the protocol:
as §1

Data set [14] concerns Jurkat. Briefly: Toxicity in human Jurkat cells at >100 uM incubated for 24 hrs. Format: cell-based.
Data set [15] in a line: Binding affinity to Fc-tagged human PD-1 assessed as induction of dissociation of PD-1 N66A mutant/His-and Fc-tagged human PD-L1complex pre-incubated for 30 mins with PDL1 and measured after 1 hr by competitive ELISA.
A further data set deals with PBMC. Briefly: Effect on CD69 expression in human PBMC. Format: functional. A digest of the protocol: as §3
For data set [16], the target named is T1, Programmed cell death protein 1/Programmed cell death 1 ligand 1. Briefly: Inhibition of PD-1/PD-L1 immune checkpoint using PD-L1 expressing human aAPCs and PD-1 expressing human PBMC assessed as increase in PD-1 receptor expression on surface of CD8+ T cells incubated for 48 hrs by flow cytometry. The procedure, abridged:
as §3

Calls of active or inactive are those of the source. No cut-off for these calls is given here.

Programmed cell death 1 ligand 1 (Mus musculus), sequence (Q9EP73 whole entry, the tested form may be a part): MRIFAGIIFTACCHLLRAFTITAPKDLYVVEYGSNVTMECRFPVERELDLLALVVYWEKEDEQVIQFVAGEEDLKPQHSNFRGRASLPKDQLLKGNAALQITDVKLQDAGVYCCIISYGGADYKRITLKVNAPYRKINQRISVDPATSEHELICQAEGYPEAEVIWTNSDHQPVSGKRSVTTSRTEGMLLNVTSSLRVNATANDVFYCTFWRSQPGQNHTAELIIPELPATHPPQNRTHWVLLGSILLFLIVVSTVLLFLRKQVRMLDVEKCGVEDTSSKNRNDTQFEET
Programmed cell death protein 1/Programmed cell death 1 ligand 1 (Homo sapiens, UniProt Q9NZQ7), sequence (Q15116 whole entry): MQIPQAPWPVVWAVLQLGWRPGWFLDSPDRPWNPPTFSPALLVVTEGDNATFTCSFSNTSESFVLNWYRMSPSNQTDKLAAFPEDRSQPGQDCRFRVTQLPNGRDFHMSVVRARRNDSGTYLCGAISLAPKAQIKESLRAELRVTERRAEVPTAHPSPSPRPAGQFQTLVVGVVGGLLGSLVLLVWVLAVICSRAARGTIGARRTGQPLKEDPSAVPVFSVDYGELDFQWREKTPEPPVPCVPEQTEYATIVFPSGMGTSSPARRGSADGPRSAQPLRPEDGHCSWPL
Programmed cell death protein 1/Programmed cell death 1 ligand 1 (Homo sapiens, UniProt Q9NZQ7), sequence (Q9NZQ7 whole entry): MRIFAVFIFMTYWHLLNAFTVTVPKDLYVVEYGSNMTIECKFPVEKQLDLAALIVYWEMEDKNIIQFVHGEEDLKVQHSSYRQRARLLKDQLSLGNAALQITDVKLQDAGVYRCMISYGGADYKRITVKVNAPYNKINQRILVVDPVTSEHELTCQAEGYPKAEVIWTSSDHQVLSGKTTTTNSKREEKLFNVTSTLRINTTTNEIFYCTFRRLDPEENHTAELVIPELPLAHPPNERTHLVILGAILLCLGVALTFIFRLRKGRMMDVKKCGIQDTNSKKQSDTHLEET
T1 sequence (Q15116 whole entry): as the sequence (Q15116 whole entry) above
T1 sequence (Q9NZQ7 whole entry): as the sequence (Q9NZQ7 whole entry) above
Programmed cell death 1 ligand 1 (Homo sapiens), sequence (Q9NZQ7 whole entry, the tested form may be a part): as the sequence (Q9NZQ7 whole entry) above

In data set [1], `BrCc1cccc(-c2ccccc2)c1Br` returned an IC50 of 50.7 µM. The result in the data set listed under Homo sapiens [2] and in the data set filed under Homo sapiens [3] was Active.

For `OCc1cccc(-c2ccccc2)c1-c1ccccc1`, the IC50 in [1] is over 100 µM. For the compound `O=Cc1ccc(OCc2cccc(-c3cccc(F)c3)c2Br)c(Br)c1`, the half-inhibitory concentration (IC50) in data set [1] stood at 55 µM. The compound `COc1cc(C=O)ccc1OCc1cccc(-c2ccccc2)c1Br` yielded an IC50 in data set [1] of over 100 µM. As to `N#Cc1cc(COc2cc(OCc3cccc(-c4ccccc4)c3-c3ccccc3)c(Cl)cc2C=O)ccn1`, the result in data set [4] was Active. In [1], this compound showed an IC50 of 23.8 µM. For the same compound, the EC50 in data set [5] is over 40 µM. On to `Cc1c(COc2cc(OCc3cccc(C#N)c3)c(CN3C[C@H](O)C[C@@H]3C(=O)O)cc2Cl)cccc1-c1ccc2c(c1)OCCO2`, for which, in the data set with Jurkat [6], the Activity was determined as 50%. Also, the outcome in [7] was inactive. On to `CC(=O)NCCNCc1ccc(OCc2cccc(-c3ccc(C#N)cc3)c2Br)c(Br)c1`, for which, in data set [1], the IC50 came out at 5.11 µM. `OCc1cccc(-c2ccccc2)c1F` came in with an IC50 in data set [1] of 55.9 µM. The outcome in the data set listed under Homo sapiens [2] and in the data set filed under Homo sapiens [3] was Active. For the compound `O=Cc1cc(Cl)c(OCc2cccc(-c3ccccc3)c2Br)cc1O`, the IC50 in data set [1] was over 100 µM.

As to `O=Cc1ccc(OCc2cccc(-c3ccc4c(c3)OCCO4)c2Br)c(Br)c1`, the half-maximal inhibitory concentration (IC50) in data set [1] is 35.4 µM. In [1], `O=C(O)[C@@H]1CCCCN1Cc1ccc(OCc2cccc(-c3cccc(F)c3)c2Br)c(Br)c1` gave an IC50 of 0.0653 µM. On to `BrCc1cccc(-c2ccc3c(c2)OCCO3)c1Br`, for which the IC50 in data set [1] was determined as 64.4 µM. The same measure, in the same setting: with `O=Cc1cc(Cl)c(OCc2cccc(-c3ccccc3)c2-c2ccccc2)cc1O` the figure was over 100 µM.

As for `Cc1c(COc2ccc(CN3CCCC[C@H]3C(=O)O)cc2)cccc1-c1ccccc1`, the outcome in data set [4] was Active. Moreover, the outcome in [7] was inactive. In turn, `Cc1cc(C=O)ccc1OCc1cccc(-c2ccccc2)c1Br` came in with an IC50 in [1] of 50 µM. On the same count and under the same terms, the value for `O=Cc1ccc(OCc2cccc(-c3ccccc3)c2-c2ccccc2)c(Br)c1` was over 100 µM. `COC(=O)c1ccc(OCc2cccc(-c3ccccc3)c2Br)c(Br)c1` yielded a half-inhibitory concentration (IC50) in data set [1] of 28.6 µM. On the same count and under the same terms, with `O=Cc1ccc(OCc2cccc(-c3ccccc3)c2Br)cc1` the figure was 50 µM. As for `O=Cc1ccc(OCc2cccc(-c3ccc4c(c3)OCCO4)c2F)c(Br)c1`, the half-maximal inhibitory concentration (IC50) in [1] was over 100 µM.

For the compound `O=C(O)[C@@H]1CCCCN1Cc1ccc(OCc2cccc(-c3ccc4c(c3)OCCO4)c2Br)c(Br)c1`, the result in data set [4] was Active. The same compound displayed an IC50 in data set [1] of 0.401 µM. In addition, in data set [8], the EC50 is over 40 µM. The compound `N#Cc1ccc(-c2cccc(COc3ccc(C=O)cc3Br)c2Br)cc1` came in with an IC50 in data set [1] of over 100 µM. Regarding `Fc1cccc(-c2cccc(CBr)c2Br)c1`, in [1], the IC50 worked out at 100 µM. Turning to `O=S1(=O)CCN(Cc2ccc(OCc3cccc(-c4cccc(F)c4)c3Br)c(Br)c2)CC1`, the IC50 in data set [1] was 4.24 µM. In the case of `N#Cc1cc(COc2cc(OCc3cccc(-c4ccccc4)c3Br)c(Cl)cc2CN2C[C@@H](O)C[C@H]2C(=O)O)ccn1`, the result in [4] and in [11] was Active. In addition, the solubility entry in data set [9] and in data set [10] was “Insoluble” in each case. This compound also showed an IC50 in data set [1] of 0.0039 µM. Besides, the EC50 in data set [8] came out at 12.2 µM. In data set [1], `OCc1cccc(OCc2cccc(-c3cccc(F)c3)c2Br)c1` yielded a half-inhibitory concentration (IC50) of over 100 µM. Compound `OCc1cccc(-c2ccc3c(c2)OCCO3)c1F` showed an IC50 in [1] of 55.5 µM. Turning to `N#Cc1cccc(COc2cc(OCc3cccc(-c4ccccc4)c3Br)c(Cl)cc2C=O)c1`, in [4], the result was Active. The compound further yielded an IC50 in data set [1] of 0.552 µM. For the same compound, in [5], the EC50 was over 40 µM. In data set [1], `O=C(O)[C@@H]1C[C@H](O)CN1Cc1ccc(OCc2cccc(-c3ccccc3)c2-c2ccccc2)c(Br)c1` had a half-maximal inhibitory concentration (IC50) of 29.4 µM. Still for that read-out and setting: with `N#Cc1ccc(-c2cccc(CBr)c2Br)cc1` the figure was 66.3 µM; with `CC(=O)NCCNCc1ccc(OCc2cccc(-c3cccc(F)c3)c2Br)c(Br)c1`, 0.107 µM; with `O=Cc1ccc(OCc2cccc(-c3ccccc3)c2Br)c(Br)c1`, 50 µM.

Regarding `O=S1(=O)CCN(Cc2cccc(OCc3cccc(-c4cccc(F)c4)c3Br)c2)CC1`, the IC50 in data set [1] is 22.3 µM.

On to `O=C(O)[C@@H]1CCCCN1Cc1ccc(OCc2cccc(-c3ccccc3)c2Br)cc1`, for which the inhibition entry in data set [12] and in [16] was “Active” each time. The fold change (FC) in [13] came out at 2.1. For the same compound, the outcome in data set [4] and in [11] was Active. Besides, in the data set on Jurkat [14], the Activity result is given as “Non-Toxic”. For the same compound, the result (in [7]; in the data set with PBMC) was inactive. In addition, the IC50 was 0.00147 µM in data set [15] and 0.015 µM in data set [1]. In addition, in [8], the EC50 amounted to 6.6 µM. On to `N#Cc1cc(COc2cc(OCc3cccc(-c4ccccc4)c3Br)c(Cl)cc2C=O)ccn1`, for which the outcome in data set [4] was Active. This compound also showed an IC50 in data set [1] of 29.4 µM. The EC50 in [5] is over 40 µM.

`CC(=O)NCCNCc1ccc(OCc2cccc(-c3ccc4c(c3)OCCO4)c2F)c(Br)c1` displayed an IC50 in data set [1] of 0.0227 µM.

In general, IC50 refers to the concentration at which inhibition is half-maximal. Broadly, the EC50 is the concentration at which the effect is half-maximal.
